One may read the inhibition as the drop in the measured response relative to a control, in per cent.

Inhibition data for 109 compounds are collected here from PubChem BioAssay AID1885 (Broad Institute, 2009).

Hit rate of the full screen: of about 300,000 compounds, about 4,400 (1.5%) were called active.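 Rule for the calls: active = mean inhibition across valid replicates above about 55% (limit read from the data); inconclusive = mean below that limit but half or more replicates reach it; inactive = mean below it, under half of replicates reach it.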 This excerpt belongs to a sample that is enriched for actives.

The assay is described as follows: Trypanosoma cruzi replication blockers in host cells – luminescence, NIH3T3 host cells, primary screen (AID 1885).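 Note: signal also drops with host cell toxicity which is not excluded here; 0% = plate median of DMSO wells and 100% = zero luminescence signal; higher percent means less beta-gal luminescence so fewer parasites.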 Conditions: T. cruzi beta-gal in NIH3T3, luminescence, 90 h; stronger effect = higher value; concentration not given here. Put shortly: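 System: NIH/3T3 fibroblasts plus reporter T. cruzi. Medium: DMEM plus 2% FBS. Probe or stimulus: 5000 reporter trypomastigotes per well. Compound: single 50 nL compound addition per well in DMSO. Incubation: co-culture of at least 90 h after 3 h attachment. Detection: GalScreen β-gal luminescence, detergent lysis, 60 min. Evaluation: parasite load inhibition, %.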
In the case of `CC(=O)c1ccc(S(=O)(=O)NC2CC(=O)N(c3ccc4c(c3)OCCO4)C2)cc1` (centres undefined), the inhibition is 0.0508% (inactive).
With `Cc1ccccc1N1CCN(CCCOc2ccc3c(C)cc(=O)oc3c2)CC1` the figure was 60% (active).
Consider `O=C(Nc1ncc([N+](=O)[O-])s1)C1COc2ccccc2O1` (centres undefined), for which the inhibition was -1.76% (inactive).
As to `COc1cc2nc(Cl)nc(NCCO)c2cc1OC`, the inhibition is -12.7% (inactive).
For the compound `Cc1csc(=O)n1CC(=O)OCC(=O)N(CC(C)C)c1c(N)n(Cc2ccccc2)c(=O)[nH]c1=O`, the inhibition is -7.8% (inactive).
Regarding `COc1ccccc1CC(NC(C)=O)C(=O)NC1CCN(C(=O)Nc2ccccc2Cl)CC1` (centres undefined), the inhibition is -13.9% (inactive).
For `Cc1occc1C(=O)N/N=C/c1ccc(-c2cccc([N+](=O)[O-])c2)o1`, the inhibition was 67.8% (active).
With `CCCOc1ccc(C(=O)CCC(=O)OC(C)C(=O)Nc2ccc(NC(C)=O)cc2)cc1` (centres undefined), the inhibition is -13.4% (inactive).
Take `Cc1cc(-c2ccc(/C=N/n3cnnc3)o2)c([N+](=O)[O-])cc1C`: the inhibition was -3.12% (inactive).
In the case of `COc1ccccc1NS(=O)(=O)c1ccc(C(=O)N2CCN(c3ccccc3O)CC2)cc1`, the inhibition is 0.881% (inactive).
For `Cc1ccc2nc(SCC(=O)N3CC(C)OC(C)C3)nc(=O)n2c1` (centres undefined) the value was -6.75% (inactive); for `O=C(NCc1ccc(Cl)cc1)C(=O)NCC1CCCN1S(=O)(=O)c1cccs1` (centres undefined), 12.8% (inactive).
With `CC12CCC(=O)N1C(C(=O)Nc1ccc(F)c(F)c1F)CS2` (centres undefined) the figure was -7.75% (inactive); with `CCOc1cc(NC(=O)c2ccccc2C(=O)O)c(OCC)cc1NC(=O)c1ccccc1F`, 60.5% (active); with `CC(Nc1nc(N2CCN(CCO)CC2)nc2ccccc12)c1ccccc1` (centres undefined), -7.35% (inactive).
With `CC[C@@]12C(=O)N(c3ccccc3)C(=O)N1[C@H](c1ccc(Br)cc1)[C@@H]1C(=O)N(C(C)(C)C)C(=O)[C@@H]12` the figure was 1.35% (inactive).
In the case of `CCN(CC)CCn1cnc2c1c(=O)[nH]c(=O)n2Cc1ccccc1`, the inhibition is -8.26% (inactive).
For `CC(Sc1nnc(-c2ccccc2F)n1C1CC1)C(N)=O` (centres undefined) the value was -10.8% (inactive); for `N/C(=N\OC(=O)COc1ccc([N+](=O)[O-])cc1)c1ccc(Br)cc1`, -1.86% (inactive); for `CC1C(=O)Nc2ccccc2N1C(=O)c1ccc(F)cc1F` (centres undefined), 0.146% (inactive).
Take `NNC(=O)CSc1nnc(-c2ccccc2)n1-c1ccccc1`: the inhibition was -6.88% (inactive).
For `O=C(CSc1ncn[nH]1)N/N=C/c1ccc(F)cc1` the value was -12.6% (inactive); for `Cc1ccccc1Nc1nc(-c2cccnc2)cs1`, 20.2% (inactive).
For `CCCn1nc(C(=O)NNC(=O)CSCC(=O)Nc2cc(C)on2)c2ccccc2c1=O` the value was -11.5% (inactive); for `NC(=O)c1ccc(NC(=O)COC(=O)c2c3c(nc4ccccc24)/C(=C\c2ccc4c(c2)OCO4)CCC3)cc1`, 69.5% (active).
With `COc1ccc(/C=C/C(=O)Nc2c(C)nn(C)c2C)cc1COc1ccc(Br)cc1` the figure was 30.9% (inactive); with `COc1ccc(CNC(=O)CCCn2nc(C)c([N+](=O)[O-])c2C)cc1`, -2.92% (inactive).
Regarding `COc1cccc(NC(=S)N(CCc2c(C)[nH]c3ccccc23)Cc2ccco2)c1`, the inhibition is 18.1% (inactive).
Turning to `CCN(C(=O)CSc1nnnn1-c1ccccc1OC)C1CCS(=O)(=O)C1` (centres undefined), the inhibition is -11.8% (inactive).
For `Cc1ccc(-c2csc(NC(=O)C3=COCCO3)n2)cc1C`, the inhibition was 71.6% (active).
With `COC(=O)COc1ccc2c(c1C)O/C(=C\c1ccco1)C2=O` the figure was 0.57% (inactive); with `O=C(NCCC1CCCCN1S(=O)(=O)c1ccc(F)cc1)C(=O)NC1CC1` (centres undefined), -6.12% (inactive).
For `CN1CCN(c2ccc(S(=O)(=O)N3CCCCC3)cc2NC(=O)Cc2ccccc2F)CC1` the value was 45.1% (inactive); for `O=C(Nc1cc(Cl)ccc1N1CCOCC1)c1ccc(N2CCCC2=O)cc1`, -1.5% (inactive); for `CCN(CC)CCN(C(=O)c1cc(Cl)sc1Cl)c1nc2cc3c(cc2s1)OCO3`, 33.9% (inactive).
Regarding `O=C(COC(=O)c1ncc(Cl)c(Cl)c1Cl)NCc1cccs1`, the inhibition was -17.6% (inactive).
`Cc1[nH]nc(-c2ccc(OCc3cnn(-c4ccccc4)c3)cc2O)c1Oc1ccc(Cl)cc1`: the inhibition was 57.6% (active).
As for `COc1ccc(C2CC(c3ccccc3)=NN2C(=O)c2ccc(Cl)c([N+](=O)[O-])c2)cc1` (centres undefined), the inhibition was 54.8% (active).
Take `CCCCCCCN=C(C)c1ccccc1O`: the inhibition is 2.33% (inactive).
With `OCCNc1nc(Nc2ccc(Cl)c(Cl)c2)nc2ccccc12` the figure was 64.3% (active); with `COc1ccc(CNC(=O)C2CCN(C(=O)c3ccccc3)CC2)cc1`, -1.19% (inactive); with `CC(C)CN(C(=O)Cn1c(=O)cnc2ccccc21)C1CCS(=O)(=O)C1` (centres undefined), 11% (inactive).
For the compound `CNC(=O)C(=O)N/N=C/c1ccccn1`, the inhibition is -8.15% (inactive).
In the case of `COC(=O)c1c(-c2ccsc2)oc2ccc(-c3cc(OC)c(OC)c(OC)c3)cc12`, the inhibition is 34% (inactive).
Take `O=c1[nH]c(N2CCOCC2)nc2ccccc12`: the inhibition is -3.83% (inactive).
With `COC(=O)c1cc(-c2cccs2)nc2ccccc12`, the inhibition is 5.51% (inactive).
For `Cc1nonc1NC(=O)c1oc2ccccc2c1C` the value was -12.6% (inactive); for `Cc1ccc(C(=O)N2CCC(n3nccc3NC(=O)Nc3cccc(F)c3)CC2)cn1`, -8.51% (inactive); for `CC(C)c1cc(C(N)=O)c(NC(=O)c2cccc(COc3ccc(Br)cc3)c2)s1`, 60.2% (active).
With `O=C(COC(=O)c1ncc(Cl)c(Cl)c1Cl)NNC(=O)c1ccccc1` the figure was -29.7% (inactive); with `C/C(=N\NC(=O)Cc1ccc(Br)cc1)c1cccnc1`, -9.89% (inactive); with `N=c1c2c(-c3ccccc3)c(-c3ccccc3)n(Cc3ccccc3)c2ncn1CCCO`, 70.5% (active).
With `O=C(COc1cccc2ccccc12)Nc1cc(S(=O)(=O)N2CCOCC2)ccc1N1CCOCC1` the figure was 2.7% (inactive); with `Cc1c(C(=O)N2CCCC2)c(S(=O)(=O)NCC(C)c2ccccc2)c(C)n1C` (centres undefined), -5.32% (inactive); with `O=C(COc1ccc(Br)cc1F)NC1CCN(Cc2ccccc2)CC1`, 38.4% (inactive).
As to `COCCNc1nc(-c2ccccc2)nc2c1oc1ccccc12`, the inhibition was 36.8% (inactive).
With `CC(OC(=O)c1ccc(-n2cnnn2)cc1)C(=O)NCc1ccccc1` (centres undefined) the figure was -10.5% (inactive); with `O=C(Nc1ccccc1C(=O)Nc1ccncc1)c1ccc([N+](=O)[O-])cc1`, 31.4% (inactive).
For `O=C(NN1CCOCC1)c1cccc(F)c1` the value was -3.38% (inactive); for `Cc1cc(=O)oc2cc(OCCC[n+]3ccccc3)ccc12`, 1.14% (inactive).
With `O=S(=O)(ON(c1ccccc1)S(=O)(=O)c1ccccc1)c1ccccc1` the figure was -3.86% (inactive); with `O=C(Nc1ccc(-c2csc(Nc3cccc(C(F)(F)F)c3)n2)cc1)c1cccc(C(F)(F)F)c1`, 58.5% (active).
Regarding `Cc1ccc(N=C2SCCCN2C(=O)c2cccc(N3C(=O)CCC3=O)c2)cc1Cl`, the inhibition was 35.8% (inactive).
For `Cc1ccc(-c2cn(S(=O)(=O)c3cccc([N+](=O)[O-])c3)nc2N)cc1` the value was 63.5% (active); for `CCCCn1c(N)c(N(CCOC)C(=O)c2cccc(S(=O)(=O)N3CCCCC3)c2)c(=O)[nH]c1=O`, -8.61% (inactive); for `Cc1ccc(N(CCC(=O)O)S(=O)(=O)c2cccc(C(F)(F)F)c2)cc1`, -18.4% (inactive).
With `O=C(O)c1ccn(COc2ccc(Br)cc2)n1`, the inhibition is -13.4% (inactive).
Regarding `O=C(COc1ccccc1)Nc1ccc(F)cc1`, the inhibition was -10.9% (inactive).
Take `CCN(CC(=O)Nc1cc(Cl)ccc1C)C(=O)CN1C(=O)NC2(CCCC2)C1=O`: the inhibition was 2.7% (inactive).
Consider `COC(=O)C1=CN(Cc2ccc(OC)cc2)C=C(C(=O)OC)C1c1ccc(O)c(OC)c1`, for which the inhibition is 11.3% (inactive).
For `CCOc1ccc(S(=O)(=O)Nc2nc3cc(OC)ccc3s2)cc1`, the inhibition is -7.46% (inactive).
On to `CCCCN(C)CCCNC(=O)c1cc(-c2cccs2)nc2ccccc12`, for which the inhibition is 63.8% (active).
For `CC(=O)c1nc2ccccc2n1Cc1ccccc1` the value was 8% (inactive); for `CCCCN(C(=O)c1ccc(C)o1)c1c(N)n(CCCC)c(=O)[nH]c1=O`, -0.399% (inactive); for `Cc1noc(C)c1CSCC(=O)Nc1ccc(Br)cc1Cl`, 1.67% (inactive).
Take `Cc1ccc2nc(N(CCN(C)C)C(=O)C3=COCCO3)sc2c1`: the inhibition was 53% (inactive).
Consider `COc1ccccc1CCC(=O)NNC(=O)c1ccncc1`, for which the inhibition is 10.4% (inactive).
For `COc1ccc(C(=O)CN2C(=O)NC3(CCc4ccccc43)C2=O)c(OC)c1` (centres undefined) the value was 1.63% (inactive); for `COc1ccc(C(O)(C2CCCCC2)C(CN2CCCC2)c2ccccc2)cc1` (centres undefined), 2.61% (inactive).
For `COc1ccccc1C1=Nc2cccc3cccc(c23)N1` the value was 55% (active); for `Cc1ccc(C(=O)NC2CCCC(C)C2C)cc1S(=O)(=O)N1CCCCC1` (centres undefined), 19.9% (inactive).
With `COc1ccc(CN2CCCC(C(=O)c3ccc(Cl)cc3)C2)cc1Cn1cncn1` (centres undefined) the figure was 67.8% (active); with `CCCCCCCCCCOC(=O)Cn1c(COc2cccc(OC)c2)[n+](C)c2ccccc21`, 65.1% (active).
Consider `Fc1ccccc1COc1ccccc1CNCc1ccncc1`, for which the inhibition is 65.1% (active).
For `COc1ccc(C(=O)Cc2cnn(-c3ccccc3)c2)c(O)c1` the value was 33.1% (inactive).
With `CC(NC(=O)COC(=O)c1ccc2c(c1)OCO2)c1ccccc1` (centres undefined) the figure was -10.2% (inactive); with `Cc1ccc(-c2c(C)n([O-])c3c([n+]2=O)CCC3)cc1`, -4.48% (inactive).
For `Cc1cc(-c2ccccc2)n2nc(C)c(-c3ccccc3)c2n1`, the inhibition was 32.1% (inactive).
For `O=C(NC1CCN(Cc2ccccc2)CC1)c1ccc(Oc2cc(Cl)cc(Cl)c2)o1`, the inhibition is 44.9% (inactive).
For `Cc1cc(C)c(NC(=O)C[N+](C)(C)CC(O)COc2cccc3ccccc23)c(C)c1` (centres undefined) the value was 39.6% (inactive); for `Brc1ccc(-c2csc(N/N=C/c3ccc4c(c3)OCO4)n2)cc1`, 31.5% (inactive).
For `CC(C)CCNc1nc(N2CCCC2)c2c(c1C#N)CCN(C)C2` the value was 58.4% (active); for `CCS(=O)(=O)c1ccc(C(=O)NC)c(Cl)c1Cl`, -1.91% (inactive); for `CC1(c2cccc([N+](=O)[O-])c2)CC(C)(C)N(C(=O)c2ccccc2)c2ccccc21` (centres undefined), 37.9% (inactive).
For `Cc1cccc(NC(=O)Nc2nnc(-c3ccccc3)o2)c1` the value was -4.53% (inactive); for `COc1cc(C(=O)NNC(=O)c2ccc(S(=O)(=O)N3CCCCC3)cc2)cc(OC)c1OC`, -12.8% (inactive); for `CCCCn1c(N)c(N(CCOC)C(=O)c2cccc(S(=O)(=O)N(C)c3ccccc3)c2)c(=O)[nH]c1=O`, 2.71% (inactive).
Turning to `CCCn1c(C)cc(-c2csc(NC(=O)CCc3nc4ccccc4c(=O)[nH]3)n2)c1C`, the inhibition is 5.04% (inactive).
In the case of `CCN(CC)CCn1c2c(c(SCC(=O)Nc3ccc(C(C)C)cc3)nc1=O)CCC2`, the inhibition was 9.44% (inactive).
For `O=C(N/N=C/c1cccc(OC(=O)c2ccc([N+](=O)[O-])cc2)c1)c1cccnc1` the value was -36.5% (inactive); for `O=C(NNS(=O)(=O)c1ccc(F)cc1)C1CCCCC1`, -13.6% (inactive).
For `COc1ccc(NC(=O)CN(C)C(=O)c2ccc(NC3CC3)c([N+](=O)[O-])c2)cc1` the value was -6.67% (inactive).
For `Cc1ccc(NS(=O)(=O)c2ccc3c(c2)NC(=O)CO3)cc1` the value was 5.83% (inactive); for `Fc1ccc(CNCc2ccc(Br)cc2)cc1`, -7.54% (inactive).
With `Cc1cc(C)n(S(=O)(=O)c2cccc([N+](=O)[O-])c2)n1`, the inhibition was 19.3% (inactive).
Turning to `N#C/C(=C\c1ccccc1C(F)(F)F)C(=O)Nc1ccccc1F`, the inhibition was -1.24% (inactive).
Consider `Cc1cc(Cl)ccc1OCc1nc(-c2ccncc2)no1`, for which the inhibition was 74.8% (active).
For the compound `COc1cccc2sc(N(CCCN(C)C)C(=O)C(c3ccccc3)c3ccccc3)nc12`, the inhibition is 31.5% (inactive).
`COc1ccc(-c2cc(C(F)(F)F)nc(NCc3cccnc3)n2)cc1`: the inhibition is 49.2% (inactive).
